Assay [1] deals with Plasmodium falciparum. Briefly: (§1) In vitro antimalarial activity for chloroquine-resistant Plasmodium falciparum in schizont maturation assay. Format: functional, organism-based. Summed up: (§2)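 P. falciparum (lab chloroquine-sensitive strains; resistant field isolate from Jagadalpur patients) in O+ human RBCs, RPMI 1640 + 10% human serum, 37 °C, 5% CO2; sorbitol-synchronized rings at 2% in erythrocytes. Double dilutions, duplicate wells, 24 h. Giemsa smears: mature schizonts counted among 200 asexual parasites; inhibition = (1 − Nt/Nc) × 100.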

Assay [2] concerns Plasmodium falciparum. The description is as §1. Format: functional. Summed up: as §2
For assay [3], the system named is Plasmodium falciparum. In words: (§3) In vitro antimalarial activity for chloroquine-sensitive Plasmodium falciparum in schizont maturation assay. Format: functional, organism-based. In outline: as §2
Assay [4] relates to Plasmodium falciparum. The description is as §3. Format: functional. In outline:
(§4)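 Chloroquine-sensitive P. falciparum, sorbitol-synchronized ring stages, cultured in O+ human RBCs in RPMI 1640 with 10% human serum at 37 °C under 5% CO2. Duplicate wells held erythrocytes at 2% ring-stage parasitaemia across double dilutions of compound. After 24 h, Giemsa smears were scored for mature schizonts among 200 asexual parasites. Inhibition was calculated as (1 − Nt/Nc)×100 against medium-only controls.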

Assay [5] deals with Plasmodium falciparum. In words: In vitro antimalarial activity as schizont maturation against drug-resistant Plasmodium falciparum. Format: functional. Summed up:
as §2

The test system of assay [6] is Plasmodium falciparum. Briefly: In vitro antimalarial activity as schizont maturation against drug-sensitive Plasmodium falciparum. Format: functional. In outline:
as §4

The source of these data is ChEMBL document CHEMBL1142002, “Design, synthesis and biological evaluation of novel bicyclic beta-lactams as potential antimalarials” (Bioorg Med Chem Lett, 2005).

pIC50: −log10 of the molar value.

For `O=C1NC2CCCC12` (stereo unspecified), the pIC50 is 4.91 in assay [1] and 4.87 in assay [3]. Further, the IC90 stood at 34.5 µM in assay [2] and 31.9 µM in assay [4]. Besides, the IC99 in assay [2] worked out at 48.7 µM; in assay [4] it was 42.2 µM.
With `O=C1C2CC=CC=CC2N1Cc1ccccc1` (stereo unspecified), the pIC50 in assay [1] and in assay [3] was 5.74 in each case. Also, the IC90 in assay [2] turned out to be 2.9 µM; in assay [4], 2.8 µM. The IC99 is 3.3 µM in assay [2] and 3.2 µM in assay [4].
In the case of `O=C1NC2CCCCCCC12` (stereo unspecified), the pIC50 was 5.08 in assay [1] and 5.09 in assay [3]. For the same compound, the IC90 in assay [2] was found to be 33.9 µM; in assay [4], 33.7 µM. Further, the figures for the concentration for an effect of 99% (IC99) in assay [2] and in assay [4] were 54.8 µM and 51.2 µM, respectively.
For the compound `O=C1NC2CC/C=C\CCC12` (stereo unspecified), the pIC50 is 5.14 in assay [1] and 5.17 in assay [3]. In addition, the IC90 in assay [2] worked out at 26.1 µM; in assay [4] it was 25.4 µM. The results for the IC99 in assay [2] and in assay [4] were 48.7 µM and 43.4 µM, respectively.
With `O=C1C2CCCCCCC2N1Cc1ccccc1` (stereo unspecified), the pIC50 in assay [1] is 5.10; in assay [3] it was 5.09. Further, the IC90 came to 19.4 µM in assay [2] and 18.8 µM in assay [4]. Moreover, the IC99 in assay [2] stood at 27.4 µM; in assay [4], 25.2 µM.
For `O=C1C2CCCC2N1Cc1ccccc1` (stereo unspecified), the results for the pIC50 in assay [1] and in assay [3] were 5.13 and 5.19, respectively. Moreover, the IC90 in assay [2] is 12.4 µM; in assay [4] it was 11.2 µM. Also, the IC99 in assay [2] was 14.5 µM; in assay [4], 12.3 µM.
`O=C1C2CC=CCC2N1Cc1ccccc1` (stereo unspecified): the results for the pIC50 in assay [1] and in assay [3] were 5.80 and 5.82, respectively. Also, the IC90 in assay [2] turned out to be 6.1 µM; in assay [4], 5.6 µM. For the same compound, the values for the IC99 in assay [2] and in assay [4] were 6.4 µM and 6.1 µM, respectively.
On to `O=C1NC2CC=CCC12` (stereo unspecified), for which the pIC50 is 5.06 in assay [1] and 5.04 in assay [3]. The IC90 is 21.2 µM in assay [2] and 19.3 µM in assay [4]. Moreover, the IC99 in assay [2] was found to be 25.3 µM; in assay [4], 23.2 µM.
In turn, `O=C1NC2C=CC=CCC12` (stereo unspecified) had a pIC50 in assay [1] of 5.34. Besides, in assay [2], the IC90 came to 15.4 µM and the IC99 turned out to be 24.8 µM. In assay [4], this compound registered an IC90 of 14.5 µM and an IC99 of 20.1 µM.
On to `O=C1C2CC/C=C\CCC2N1Cc1ccccc1` (stereo unspecified), for which the pIC50 was 5.24 in assay [1] and 5.27 in assay [3]. The IC90 in assay [2] came out at 11.4 µM; in assay [4], 10.7 µM. In addition, the IC99 in assay [2] came out at 14.5 µM; in assay [4], 13.3 µM.
Take `CCN(CC)CCCC(C)Nc1ccnc2cc(Cl)ccc12` (stereo unspecified) [CHLOROQUINE]: the IC90 in assay [5] turned out to be 0.5 µM; in assay [6] it was 0.05 µM.

A word on the pIC50: it is the IC50 on a negative log10 scale, so that one unit is a factor of ten. The low end stands for a large IC50, the high end for a small IC50. What is called IC90 is the concentration at which the effect reaches the 90% level. A higher IC90 goes with a need for much substance. Broadly, the IC99 is the concentration at which the effect reaches the 99% level.
